Source: ChEMBL document CHEMBL1156430, “Identification of NVP-TAE684, a potent, selective, and efficacious inhibitor of NPM-ALK” (Proc Natl Acad Sci U S A, 2007)

Experiments:
[1] = Induction of apoptosis in mouse Ba/F3 NPM-ALK cells at 50 nM after 48 hrs by annexin V assay; format: functional
Outline: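 Parental Ba/F3 (with IL-3), Ba/F3 NPM-ALK or SU-DHL-1 cells treated with 50 nM or DMSO for 48 h. Annexin V/7-AAD staining read by flow cytometry; percent Annexin V-positive cells counted.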

[2] = target: Nucleophosmin (Mus musculus) (UniProt Q61937); experiment: Inhibition of NPM-ALK in mouse Ba/F3 NPM-ALK cells at 50 nM; format: cell-based; details: TDE = time-dependent effect
[3] = target: Signal transducer and activator of transcription 3 (Homo sapiens) (UniProt P40763); experiment: Inhibition of STAT3 in human Karpas299 cells at 50 nM; format: cell-based; details: KARPAS-299, TDE = time-dependent effect
Outline: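 Ba/F3 NPM-ALK or Karpas-299 cells held at 50 nM for times from 15 min onward. Phospho-NPM-ALK and phospho-STAT3 read by Western blot.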

[4] = Elimination half life in human Karpas299 cells xenografted SCID beige mouse at 20 mg/kg, po; format: ADME, organism-based, KARPAS-299; design: dose 20 mg/kg, route oral; details: in vivo
Outline: (§1)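 Mice given a single oral dose of 20 mg/kg as a solution in 10% 1-methyl-2-pyrrolidinone/90% PEG 300. Plasma levels measured to give Cmax, bioavailability and elimination half-life.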

[5] = Bioavailability in human Karpas299 cells xenografted SCID beige mouse at 20 mg/kg; format: ADME, organism-based, KARPAS-299; details: in vivo; outline: as §1
[6] = Antiproliferative activity against mouse Ba/F3 NPM-ALK cells assessed as luciferase expression after 2 to 3 days; format: functional, cell-based
Outline: (§2)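 Ba/F3 cells carrying luciferase, either parental (with IL-3) or transformed by NPM-ALK or TEL-kinase fusions, 25,000 per well with serial dilutions or DMSO for 2–3 days. Bright-Glo luminescence taken as proliferation/survival. IC50 from curve fit.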

[7] = Cytotoxicity against mouse parental Ba/F3 cells assessed as luciferase expression up to 1 uM after 2 to 3 days; format: cell-based; details: baf3; outline: as §2
KARPAS-299 = experiment: Antiproliferative activity against human Karpas299 cells assessed as luciferase expression after 72 hrs; format: functional, cell-based; details: KARPAS-299, 72 h
Outline: (§3)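 Luciferase-expressing Karpas-299 or SU-DHL-1 cells, 25,000 per well, exposed to serial dilutions or DMSO for 72 h. Bright-Glo luminescence normalized to DMSO wells as percent survival. IC50 from curve fit.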

SU-DHL-1 = experiment: Antiproliferative activity against human SUDHL1 cells assessed as luciferase expression after 72 hrs; format: functional, cell-based; details: SU-DHL-1, 72 h; outline: as §3
[8] = target: Nucleophosmin (Mus musculus) (UniProt Q61937); experiment: Inhibition of NPM-ALK autophosphorylation in mouse Ba/F3 NPM-ALK cells after 4 hrs; format: cell-based
Outline: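 Ba/F3 NPM-ALK cells exposed to a range of concentrations for 4 h. NPM-ALK autophosphorylation read by Western blot. IC50 from quantified band intensities.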

BaF3 = experiment: Inhibition of mouse wild type BaF3/WT Luc+ cell proliferation; format: functional, cell-based; outline: as §2
[9] = target: T1, Signal transducer and activator of transcription 5A (Homo sapiens) (UniProt P42229); experiment: Inhibition of STAT5 phosphorylation in human Karpas299 cells; format: cell-based; details: KARPAS-299
T1 sequence (whole entry): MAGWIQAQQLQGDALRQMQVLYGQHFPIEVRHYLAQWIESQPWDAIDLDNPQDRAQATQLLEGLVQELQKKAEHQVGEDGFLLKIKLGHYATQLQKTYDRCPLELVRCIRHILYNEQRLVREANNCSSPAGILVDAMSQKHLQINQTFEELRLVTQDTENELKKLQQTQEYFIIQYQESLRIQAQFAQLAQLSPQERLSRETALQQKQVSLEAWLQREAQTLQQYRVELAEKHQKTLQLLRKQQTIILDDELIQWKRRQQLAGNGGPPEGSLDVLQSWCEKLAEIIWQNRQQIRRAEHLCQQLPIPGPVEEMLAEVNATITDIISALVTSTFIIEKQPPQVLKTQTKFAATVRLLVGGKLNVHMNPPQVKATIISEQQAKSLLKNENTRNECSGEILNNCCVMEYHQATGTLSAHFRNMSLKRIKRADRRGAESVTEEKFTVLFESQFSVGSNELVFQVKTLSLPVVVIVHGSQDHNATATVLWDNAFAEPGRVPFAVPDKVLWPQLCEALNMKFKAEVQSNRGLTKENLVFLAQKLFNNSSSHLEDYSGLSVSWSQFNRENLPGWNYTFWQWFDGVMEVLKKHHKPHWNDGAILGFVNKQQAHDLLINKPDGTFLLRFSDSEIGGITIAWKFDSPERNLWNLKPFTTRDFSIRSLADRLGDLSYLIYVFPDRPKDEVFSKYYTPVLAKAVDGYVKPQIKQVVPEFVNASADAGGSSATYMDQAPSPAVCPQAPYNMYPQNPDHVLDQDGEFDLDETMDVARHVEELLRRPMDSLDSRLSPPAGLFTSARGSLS
Outline: (§4)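 Ba/F3 NPM-ALK, Karpas-299 or SU-DHL-1 cells treated for 4 h with DMSO or increasing concentrations. STAT3 and STAT5 phosphorylation read by Western blot of lysates.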

[10] = target: Signal transducer and activator of transcription 3 (Mus musculus) (UniProt P42227); experiment: Inhibition of STAT3 phosphorylation in mouse Ba/F3 NPM-ALK cells; format: cell-based; outline: as §4
[11] = target: Signal transducer and activator of transcription 3 (Homo sapiens) (UniProt P40763); experiment: Inhibition of STAT3 phosphorylation in human Karpas299 cells; format: cell-based; details: KARPAS-299; outline: as §4
[12] = target: Signal transducer and activator of transcription 3 (Homo sapiens) (UniProt P40763); experiment: Inhibition of STAT3 phosphorylation in human SUDHL1 cells; format: cell-based; outline: as §4
[13] = target: T2, Signal transducer and activator of transcription 5A (Mus musculus) (UniProt P42230); experiment: Inhibition of STAT5 phosphorylation in mouse Ba/F3 NPM-ALK cells; format: cell-based; outline: as §4
T2 sequence (whole entry): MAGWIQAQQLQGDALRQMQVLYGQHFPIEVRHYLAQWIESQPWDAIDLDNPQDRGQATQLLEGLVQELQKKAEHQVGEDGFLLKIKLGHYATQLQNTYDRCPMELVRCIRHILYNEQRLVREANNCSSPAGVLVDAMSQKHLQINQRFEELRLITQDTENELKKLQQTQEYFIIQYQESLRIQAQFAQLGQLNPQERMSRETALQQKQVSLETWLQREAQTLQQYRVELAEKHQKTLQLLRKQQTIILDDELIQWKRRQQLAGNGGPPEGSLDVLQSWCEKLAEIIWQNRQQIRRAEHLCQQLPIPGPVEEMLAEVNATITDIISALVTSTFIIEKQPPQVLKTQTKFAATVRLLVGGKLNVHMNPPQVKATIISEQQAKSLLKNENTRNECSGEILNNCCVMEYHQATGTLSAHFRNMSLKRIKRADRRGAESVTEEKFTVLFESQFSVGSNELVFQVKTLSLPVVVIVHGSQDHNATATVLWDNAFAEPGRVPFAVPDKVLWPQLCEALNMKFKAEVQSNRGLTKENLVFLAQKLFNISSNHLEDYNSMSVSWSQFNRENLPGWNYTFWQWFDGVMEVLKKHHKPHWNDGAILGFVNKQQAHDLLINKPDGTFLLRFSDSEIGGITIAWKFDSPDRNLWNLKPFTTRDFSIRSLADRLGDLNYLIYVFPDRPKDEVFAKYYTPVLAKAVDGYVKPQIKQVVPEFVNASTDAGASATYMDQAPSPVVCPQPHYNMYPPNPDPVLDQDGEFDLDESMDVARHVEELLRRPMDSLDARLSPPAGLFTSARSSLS

[14] = target: T1, Signal transducer and activator of transcription 5A (Homo sapiens); experiment: Inhibition of STAT5 phosphorylation in human SUDHL1 cells; format: cell-based; outline: as §4

Chain of Signal transducer and activator of transcription 3 (Homo sapiens) (P40763 whole entry): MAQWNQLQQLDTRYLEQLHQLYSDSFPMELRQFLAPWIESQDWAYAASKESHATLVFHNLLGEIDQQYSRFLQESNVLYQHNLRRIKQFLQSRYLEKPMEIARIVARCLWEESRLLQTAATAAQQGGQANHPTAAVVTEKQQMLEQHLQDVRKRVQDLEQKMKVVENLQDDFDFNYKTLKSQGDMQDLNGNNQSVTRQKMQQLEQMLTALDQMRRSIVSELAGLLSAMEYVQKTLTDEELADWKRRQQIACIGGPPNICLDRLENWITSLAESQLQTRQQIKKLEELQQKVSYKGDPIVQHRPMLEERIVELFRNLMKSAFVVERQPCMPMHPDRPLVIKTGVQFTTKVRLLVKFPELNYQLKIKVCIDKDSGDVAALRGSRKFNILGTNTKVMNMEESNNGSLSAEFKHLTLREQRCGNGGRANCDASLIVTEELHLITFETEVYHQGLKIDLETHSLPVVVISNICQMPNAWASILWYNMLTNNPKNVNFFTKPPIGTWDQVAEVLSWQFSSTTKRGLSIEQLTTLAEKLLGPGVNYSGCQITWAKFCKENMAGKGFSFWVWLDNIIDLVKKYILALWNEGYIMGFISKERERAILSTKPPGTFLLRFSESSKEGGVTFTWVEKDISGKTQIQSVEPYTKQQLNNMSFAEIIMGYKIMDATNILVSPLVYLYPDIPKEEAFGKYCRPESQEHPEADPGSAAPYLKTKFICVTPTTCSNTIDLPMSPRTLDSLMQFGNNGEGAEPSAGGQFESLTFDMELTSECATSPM
Chain of Nucleophosmin (Mus musculus) (Q61937 whole entry): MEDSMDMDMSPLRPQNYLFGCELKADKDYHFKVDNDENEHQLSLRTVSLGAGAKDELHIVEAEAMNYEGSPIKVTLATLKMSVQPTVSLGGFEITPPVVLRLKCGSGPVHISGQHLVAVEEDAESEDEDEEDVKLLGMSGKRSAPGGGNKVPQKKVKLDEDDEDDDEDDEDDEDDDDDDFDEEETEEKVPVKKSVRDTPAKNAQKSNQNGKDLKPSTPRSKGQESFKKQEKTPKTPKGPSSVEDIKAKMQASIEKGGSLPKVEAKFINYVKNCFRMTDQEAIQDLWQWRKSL
Chain of Signal transducer and activator of transcription 3 (Mus musculus) (P42227 whole entry): as the sequence (P40763 whole entry) above, with E760D counted along it

Activity [2]: tde
Activity [3]: tde
half-life [4]: 12 h
bioavailability [5]: 60%
IC50 (KARPAS-299): 3 nM
IC50 (SU-DHL-1): 2 nM
Activity [8]: Dose-dependent effect
IC50 (BaF3): 2750 nM
Activity [9]: Dose-dependent effect
Activity [10]: Dose-dependent effect
Activity [11]: Dose-dependent effect
Activity [12]: Dose-dependent effect
Activity [13]: Dose-dependent effect
Activity [14]: Dose-dependent effect
SMILES: COc1cc(N2CCC(N3CCN(C)CC3)CC2)ccc1Nc1ncc(Cl)c(Nc2ccccc2S(=O)(=O)C(C)C)n1 [TAE-684]
Activity [1]: 85%
IC50 [6]: 3 nM
Activity [7]: Not Active
